Laboratory results from article PMC5645071 (Journal of controlled release : official journal of the …, 2015).

Key:
Caco-2 monolayers = test: Caco-2 permeability study; type: in vitro ADME
CSCs [1] = conditions: cited from earlier work
[2] = mouse, in vivo, cited from earlier work
SOX2 = test: Western blot of tumor lysates: SOX2; type: in vivo, Nu/nu mice
Summary of the method: (§1)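 Nu/nu mice bearing H1650 cancer-stem-cell tumours got vehicle or test compound by oral gavage, solution or self-emulsified form, 20 mg/kg (solution every other day). Tumour nodules were lysed in RIPA pH 8.0 with protease inhibitor; 50 µg protein (BCA) on 10% SDS-PAGE, nitrocellulose, 5% milk/TBST block, antibodies 1:1000, HRP secondary. Signal normalised to β-actin; three replicates, mean ± SEM, one-way ANOVA with Tukey test.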

Bcl-2 = test: Western blot of tumor lysates: Bcl-2; type: in vivo, Nu/nu mice; conditions: densitometry
Summary of the method: as §1

[3] = system: H1650 cancer stem cell xenograft tumor; type: in vivo; conditions: 20 mg/kg oral gavage
NF-КB = test: Western blot of tumor lysates: NF-КB; type: in vivo, Nu/nu mice
Summary of the method: as §1

In vitro release study = type: physicochemical; conditions: in 24 h, distilled water, 37 °C, 50 rpm
Summary of the method: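 Test formulation equivalent to 2 mg drug stirred in USP apparatus II with 200 ml distilled water, […], paddle 50 rpm. At set intervals, 1 ml aliquots were withdrawn, filtered and assayed by HPLC, with fresh medium replaced each time.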

[4] = system: H1650 cancer stem cell orthotopic lung tumor; type: in vivo; conditions: 20 mg/kg oral gavage, 30 days treatment
[5] = Pharmacokinetics / bioavailability in dogs; type: in vivo
Nanog = test: Western blot of tumor lysates: Nanog; type: in vivo, Nu/nu mice
lung tumor tissue = test: Hematoxylin and eosin staining of lung tumor tissue; type: in vivo, Nu/nu mice
CSCs [6] = conditions: cited from earlier work; remark: listed apart in the source
[7] = i.v. bolus 0.5 mg/kg, two-compartment model

Lucifer Yellow [reference compound]
mean permeability of paracellular control (Caco-2 monolayers; Caco-2): < 1.5 nm/s

CN(C)C(=N)N=C(N)N [Metformin]
concentrations at which it works against CSCs (CSCs [1]): 100 to 300 µM

COc1ccc(C(c2c[nH]c3ccccc23)c2c[nH]c3ccccc23)cc1 [DIM-5]
Oral bioavaibility [2]: 39%

3, 3-Diindolylmethane-14 [DIM-14]
average Peff, A–B (Caco-2 monolayers; Caco-2, donor pH 6.5, acceptor pH 7.4): approximately 0.26 ± 0.05 × 10^−6 cm/s | average Peff, B–A (Caco-2 monolayers; Caco-2, secretory direction): 0.41 ± 0.09 × 10^−6 cm/s | reduction of relative SOX2 expression versus untreated control (SOX2): 1.9 fold | reduction of β-actin relative Bcl-2 expression versus untreated control tumors (Bcl-2): 1.8 fold | decrease in average number of tumor nodules versus control [3]: 29% | decrease in lung tumor volumes [3]: 29% | decrease in lung tumor weights versus vehicle control [3]: 30% | expression of NF-КB (NF-КB): significantly down regulated | drug release (In vitro release study): ~ 10% | decrease in average number of tumor nodules versus control [4]: 22% | decrease in lung tumor volumes [4]: 34% | decrease in lung tumor weights versus vehicle control [4]: 24% | Volume of distribution (Vd) ([5]; i.v. bolus 0.5 mg/kg): 0.321 L/kg | Volume of distribution at steady state (Vdss) ([5]; i.v. bolus 0.5 mg/kg): 0.319 L/kg | K10 (elimination from central compartment) [5, 7]: 0.003 L/h | K21 (peripheral to central compartment) [5, 7]: 0.15 L/h | absolute oral bioavailability ([5]; oral 3.33 mg/kg): < 10% | decrease of relative Nanog expression versus untreated control (Nanog): 2.4 fold | histological examination of lungs and tracheobronchial epithelium (lung tumor tissue; all groups): no signs of inflammation or edema | tumor microvessels (H & E histology) (lung tumor tissue; treated tumors versus untreated mice): only occasional, isolated microvessels

CC[C@@H](C(=O)[C@@H](C)[C@@H](O)[C@H](C)[C@@H]1O[C@@H]([C@@H](CC)C(=O)O)CC[C@@H]1C)[C@H]1O[C@]2(C=C[C@@H](O)[C@]3(CC[C@@](C)([C@H]4CC[C@](O)(CC)[C@H](C)O4)O3)O2)[C@H](C)C[C@@H]1C [salinomycin]
reduction of the proportion of CSCs relative to paclitaxel (CSCs [6]): more than 100 fold

Clc1ccc(C(c2c[nH]c3ccccc23)c2c[nH]c3ccccc23)cc1 [DIM-12]
Oral bioavaibility [2]: 42%

Oc1ccc(C(c2c[nH]c3ccccc23)c2c[nH]c3ccccc23)cc1 [DIM-8]
time to reach Cmax (Tmax) ([2]; po): about 60 min | Oral bioavaibility [2]: 6%
